# Most compounds without a hit are left out; they make up all but 1.2% or so of the library.
# ASAP1 inh: inhibitors of human ASAP1 ArfGAP activity; ASAP1-stimulated ARF1 GTP hydrolysis, GDP FP detection; inhibition, % at 16.5 µM; Q9ULH1; actives 0.19% (n = 360,000); in the data active = inhibition above about 25%;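 note: 0% = vehicle with enzyme and substrate and 100% = no enzyme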
# GalR3 antag: antagonists of human GalR3. O60755. HEK293 GalR3-CNG cAMP membrane potential fluorescence; galR3 body fused to GalR1 C-terminus. inhibition, % at 3 µM. AID 651719. actives 0.44% (n = 360,000);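 active = inhibition above the screen-wide average plus 3 SD, cut at about 13% in these data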;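 note: forskolin and galanin both at EC90 stimulate the cells; cAMP rise reported by CNG channel membrane potential dye signal; 0% = forskolin plus galanin with DMSO and 100% = forskolin alone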
# Target sequence (O60755 1-299 limits assumed): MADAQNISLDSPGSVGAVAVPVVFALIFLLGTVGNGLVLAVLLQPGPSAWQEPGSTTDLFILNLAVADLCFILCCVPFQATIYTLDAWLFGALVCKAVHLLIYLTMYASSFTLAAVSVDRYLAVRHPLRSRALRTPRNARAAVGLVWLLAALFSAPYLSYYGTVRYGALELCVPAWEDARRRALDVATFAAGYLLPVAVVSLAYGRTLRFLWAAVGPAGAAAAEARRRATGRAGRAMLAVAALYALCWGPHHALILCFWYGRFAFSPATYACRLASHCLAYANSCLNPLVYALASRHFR
# ARFGAP1 inh: inhibits rat ARF GTPase activating protein 1. inhibition, % at 16.5 µM. Q62848. actives 0.26% (n = 360,000). Arfgap1-stimulated ARF1 GTP hydrolysis, GDP FP detection;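 active = inhibition above a per-plate limit, mean inhibition of low control wells plus 3 SD, cut at about 25% in these data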;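 note: 0% = DMSO wells with enzyme and 100% = wells lacking Arfgap1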
# Target sequence (Q62848 1-136 limits assumed): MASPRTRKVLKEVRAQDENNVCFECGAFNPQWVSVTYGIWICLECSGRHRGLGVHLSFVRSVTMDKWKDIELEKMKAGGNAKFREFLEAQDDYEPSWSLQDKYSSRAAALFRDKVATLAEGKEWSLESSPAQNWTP
#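 Material: truncated rat Arfgap1 GAP domain; Incubation: compound-enzyme preincubation 20 min, reaction 120 min, detection 60 min, 25 °C; Read-out: percent inhibition of Arfgap1-stimulated GTP hydrolysis; Technique: FP, GDP Alexa 633 tracer displaced from anti-GDP antibody, 620/688 nm; Controls: No-Arfgap1 wells (100%) versus DMSO full-reaction wells (0%); Replication: single well per compound.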
# Rin1-Abl PPI inh: human Rin1-Abl interaction inhibition; P00519+Q13671; TR-FRET Rin1/Abl binding, biochemical; inhibition, % at 7.35 µM; actives 0.4% (n = 360,000); AID 588664; in the data active = inhibition above about 5%, passing the limit was not always enough
# ASAP1 inh confirm: ASAP1 inhibition confirmed; shares compounds with ASAP1 inh; inhibition, % at 16.5 µM; ASAP1-stimulated Arf1 GTPase, GDP fluorescence polarization; actives 37% (n = 620); AID 624431;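 active = mean inhibition over triplicates exceeds the hit threshold derived for the earlier primary screening run, cut at about 25% in these data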
# An asterisk follows results filed as active; nt = no result shown.
SMILES,ASAP1 inh,GalR3 antag,ARFGAP1 inh,Rin1-Abl PPI inh,ASAP1 inh confirm
COc1ccc(C(=O)c2c(C)c3cc(C)ccc3n2CC(O)CN2CCOCC2)cc1 (stereo not given),26*,-5,-8,-1,1
CCN(CC)C(=O)CN(c1cccc(Br)c1)S(C)(=O)=O,6,-7,-2,3,nt
COC(=O)C1=C(C)N(Cc2ccccc2C(F)(F)F)C(=NCc2ccccc2C(F)(F)F)NC1c1ccc(C(F)(F)F)cc1 (stereo not given),-4,-2,-3,nt,nt
O=C(C[n+]1cccc(C(=O)Nc2ccccc2)c1)c1ccc(Cl)cc1,25*,-8,3,nt,4
CC(/C=N/NC(=O)c1nnn(-c2nonc2N)c1C(C)C)=C\c1ccccc1,29*,0,14,0,12
CCN(CC)CCCN(C(=O)c1ccc(Br)cc1)c1nc(-c2ccc(OC)cc2)cs1,0,-9,-3,-1,nt
COc1ccc(-n2c(CSc3ccc(Cl)cc3)n[nH]c2=S)cc1,1,-9,-14,nt,nt
N#Cc1c(-c2ccc(Cl)cc2)ccn2nc(C3CCCCC3)nc12,27*,-2,0,0,5
COc1ccc(C(=O)N(C)[C@H]2C[C@H]3c4[nH]c5c(-c6ccccc6)cccc5c4CCN3C(=O)[C@H]2[C@H](C)O)cc1,6,-4,8,nt,nt
CC(Oc1ccccc1)C(=O)N1CCC2(CC1)Oc1ccc(F)cc1C(=O)C21CC(c2cccnc2)=NO1 (stereo not given),26*,-9,15,1,5
COc1ccc(N2C(=O)c3n[nH]c(C)c3C2c2ccccc2)cc1 (stereo not given),3,-6,3,nt,nt
COc1ccc(OC)c(C2SCCN2S(=O)(=O)c2cccc(C(F)(F)F)c2)c1 (stereo not given),25*,-9,1,4,8
O=C(Nc1ccc2c(c1)OCCO2)C(c1ccncc1)n1c(=O)c(-c2cc3ccccc3[nH]2)nc2ccccc21 (stereo not given),33*,-7,8,nt,16
COc1ccc(CN2C(=O)Cc3c2nc(N)c2c(N)nc(N4CCOCC4)c(C#N)c32)cc1,28*,-6,-4,-4,8
COCc1cc(N2CCN(C(=O)OC(C)(C)C)C[C@H]2C)ccc1N1CCN(Cc2ccccc2)[C@@H](C)C1,-19,-7,11,nt,nt
N#Cc1ccc(OCCCN2CCC(C(O)(c3ccccc3)c3ccccc3)CC2)cc1,25*,-9,-6,nt,-3
COC1=CC(C)C2CC3OC(O)CC4C(C)=C(OC)C(=O)C(C2(C)C1=O)C34C (stereo not given),-3,-6,6,3,nt
Nc1nnc(SCC(=O)Nc2cccnc2Cl)s1,3,-4,14,-1,nt
O=[N+]([O-])c1ccccc1OCCOc1ccccc1[N+](=O)[O-],81*,-4,35*,-1,102*
CC1(C(=O)Nc2cccc(NS(C)(=O)=O)c2)Cc2c(-c3cccc(C(N)=O)c3)ccnc2O1 (stereo not given),8,-5,0,1,nt
Cc1nc(NCCc2ccc(S(N)(=O)=O)cc2)c2c(C)c(C)sc2n1,25*,-9,14,0,3
CSCCNC(=O)C1(C)CCN1C(=O)CCc1ccccc1 (stereo not given),29*,-3,-5,0,0
O=C(NCc1cccnc1)c1cc(C2CCCCN2C(=O)OCCF)on1 (stereo not given),-5,1,3,1,nt
CC(C)N(Cc1ccccc1)S(=O)(=O)c1n[nH]c(C(C)(C)C)n1,16,-8,0,nt,nt
CCCCNC(=O)NC(C(=O)OC)C12CC3CC(CC(C3)C1)C2 (stereo not given),30*,-3,13,2,-4
SMILES,ASAP1 inh,GalR3 antag,ARFGAP1 inh,Rin1-Abl PPI inh,ASAP1 inh confirm
CCOc1ccc2[nH]c(C(=O)N/N=C/c3cc(OC)c(OC)c(OC)c3)cc2c1,27*,-6,20,-1,51*
COC(=O)c1ccccc1-c1ccc(C(c2c(C)[nH][nH]c2=O)c2c(C)[nH][nH]c2=O)o1,31*,3,21,8,0
COc1cccc(CNC(=O)[C@H]2CCCN2C(=O)[C@H]2CCCN2C(=O)c2c(F)cccc2F)c1,0,-5,3,nt,nt
CCCNC(=O)C1(C)CCN(Cc2ccc(-n3ccnc3)cc2)C1 (stereo not given),26*,-4,3,1,2
COC(=O)C1=C(C)N(Cc2cccc(C(F)(F)F)c2)C(=NCc2ccc(OC)cc2)NC1c1cccc(F)c1 (stereo not given),0,-6,7,nt,nt
COc1ccc(N(C)S(=O)(=O)c2cccc(C(=O)NCc3ccc4c(c3)OCO4)c2)cc1,25*,-6,4,1,6

# Assay outcomes from PubChem.
